SMILES strings stand for the structures. The source made the active and inactive calls. No cut-off for these calls is given here.

Experimental findings from ChEMBL document CHEMBL1133058, “(+)-4-phosphonophenylglycine (PPG) a new group III selective metabotropic glutamate receptor agonist” (Bioorg Med Chem Lett, 2000) are described below.

Experiment [1] addresses T1, Metabotropic glutamate receptor 4 (Rattus norvegicus, UniProt P31423). Kind of experiment: Effective concentration against rat Metabotropic glutamate receptor 4.
The target in experiment [2] is Glutamate receptor ionotropic, NMDA 1 (Homo sapiens, UniProt Q05586). Kind of experiment: Dissociation constant against N-methyl-D-aspartate glutamate receptor using [3H]CPP binding was determined.
Experiment [3] deals with T2, Metabotropic glutamate receptor 4 (Homo sapiens, UniProt Q14833). Kind of experiment: Inhibition of forskolin stimulated cAMP accumulation in CHO cells expressing hmGluR4a at a concentration of 2000 uM; Inactive.
Experiment [4] addresses T3, Metabotropic glutamate receptor 7 (Homo sapiens, UniProt Q14831). As to the kind of experiment: Inhibition of forskolin stimulated cAMP accumulation in CHO cells expressing hmGluR7b at a concentration of 500 uM; Inactive.
For experiment [5], the target named is T1, Metabotropic glutamate receptor 4. Kind of experiment: Effective concentration against Metabotropic glutamate receptor 4.
Experiment [6] concerns the target T2, Metabotropic glutamate receptor 4. Kind of experiment: Compound was evaluated for the inhibition of forskolin stimulated cAMP accumulation in CHO cells expressing hmGluR4a. Format: functional, cell-based. The procedure, abridged:
(§1)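 Human mGluR4a or mGluR7b stably expressed in CHO cells; both enantiomers tested in the same functional assay, with cAMP measured by radioimmunoassay and EC50 values reported.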

In experiment [7] the target is T3, Metabotropic glutamate receptor 7. Kind of experiment: Compound was evaluated for the inhibition of forskolin stimulated cAMP accumulation in CHO cells expressing hmGluR7b. The experiment is classed as functional, cell-based. The procedure, abridged:
as §1

For experiment [8], the target named is Metabotropic glutamate receptor 3 (Homo sapiens) (UniProt Q14832). Kind of experiment: Activity against human Metabotropic glutamate receptor 3 up to a concentration of 300 uM; Not active.
Experiment [9] has as its target Metabotropic glutamate receptor 2 (Homo sapiens) (UniProt Q14416). Kind of experiment: Activity against human Metabotropic glutamate receptor 2 up to a concentration of 300 uM; Not active.
Experiment [10] has as its target Metabotropic glutamate receptor 1 (Homo sapiens) (UniProt Q13255). Kind of experiment: Activity against human Metabotropic glutamate receptor 1 up to a concentration of 300 uM; Not active.
In experiment [11] the target is Metabotropic glutamate receptor 6 (Homo sapiens) (UniProt O15303). Kind of experiment: Activity against Metabotropic glutamate receptor 6; Not active.
Experiment [12] concerns the target Metabotropic glutamate receptor 3 (Homo sapiens) (UniProt Q14832). Kind of experiment: Activity against Metabotropic glutamate receptor 3; Not active.
Experiment [13] deals with Glutamate NMDA receptor; GRIN1/GRIN2B (Homo sapiens) (UniProt Q05586+Q13224). Kind of experiment: Activity against cloned ionotropic N-methyl-D-aspartate glutamate receptor 1/2B; Not active. The experiment is classed as protein-complex assay.
Experiment [14] concerns the target Glutamate NMDA receptor; GRIN1/GRIN2A (Homo sapiens) (UniProt Q05586+Q12879). Kind of experiment: Activity against cloned ionotropic N-methyl-D-aspartate glutamate receptor 1/2A; Not active. The experiment is classed as protein-complex assay.
In experiment [15] the target is Glutamate [NMDA] receptor (Homo sapiens) (UniProt Q05586+Q12879+Q13224+O15399+O60391+Q14957+Q8TCU5). As to the kind of experiment: Binding affinity (100 uM) against N-methyl-D-aspartate glutamate receptor using [3H]CPP binding was determined; No activity. The experiment is classed as protein-complex assay.
Experiment [16] has as its target Metabotropic glutamate receptor 5 (Homo sapiens) (UniProt P41594). As to the kind of experiment: Activity against human Metabotropic glutamate receptor 5 up to a concentration of 300 uM; Not active.

T3 sequence (Q14831 whole entry): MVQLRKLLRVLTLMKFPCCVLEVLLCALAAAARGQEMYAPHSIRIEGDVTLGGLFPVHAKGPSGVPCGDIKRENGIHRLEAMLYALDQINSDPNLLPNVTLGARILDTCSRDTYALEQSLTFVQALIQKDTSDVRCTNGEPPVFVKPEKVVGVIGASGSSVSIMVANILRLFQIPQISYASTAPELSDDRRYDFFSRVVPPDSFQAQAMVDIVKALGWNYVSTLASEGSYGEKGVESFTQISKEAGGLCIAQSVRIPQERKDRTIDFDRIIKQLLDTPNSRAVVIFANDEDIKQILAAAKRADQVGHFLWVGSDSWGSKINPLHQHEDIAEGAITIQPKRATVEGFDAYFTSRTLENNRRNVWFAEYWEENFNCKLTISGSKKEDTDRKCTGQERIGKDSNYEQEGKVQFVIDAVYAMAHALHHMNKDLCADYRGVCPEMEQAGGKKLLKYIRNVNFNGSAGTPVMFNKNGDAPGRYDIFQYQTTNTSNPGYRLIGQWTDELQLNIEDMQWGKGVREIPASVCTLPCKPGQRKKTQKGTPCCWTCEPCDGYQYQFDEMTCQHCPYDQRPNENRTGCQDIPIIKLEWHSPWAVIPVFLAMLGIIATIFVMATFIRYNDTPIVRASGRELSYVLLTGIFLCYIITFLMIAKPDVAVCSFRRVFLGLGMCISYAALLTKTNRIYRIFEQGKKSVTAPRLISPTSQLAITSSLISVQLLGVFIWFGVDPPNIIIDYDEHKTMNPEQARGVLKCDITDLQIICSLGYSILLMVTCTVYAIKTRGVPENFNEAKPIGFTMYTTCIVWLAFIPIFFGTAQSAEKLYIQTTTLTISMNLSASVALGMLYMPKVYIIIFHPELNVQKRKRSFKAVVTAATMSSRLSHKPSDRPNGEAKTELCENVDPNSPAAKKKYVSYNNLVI
T2 sequence (Q14833 whole entry): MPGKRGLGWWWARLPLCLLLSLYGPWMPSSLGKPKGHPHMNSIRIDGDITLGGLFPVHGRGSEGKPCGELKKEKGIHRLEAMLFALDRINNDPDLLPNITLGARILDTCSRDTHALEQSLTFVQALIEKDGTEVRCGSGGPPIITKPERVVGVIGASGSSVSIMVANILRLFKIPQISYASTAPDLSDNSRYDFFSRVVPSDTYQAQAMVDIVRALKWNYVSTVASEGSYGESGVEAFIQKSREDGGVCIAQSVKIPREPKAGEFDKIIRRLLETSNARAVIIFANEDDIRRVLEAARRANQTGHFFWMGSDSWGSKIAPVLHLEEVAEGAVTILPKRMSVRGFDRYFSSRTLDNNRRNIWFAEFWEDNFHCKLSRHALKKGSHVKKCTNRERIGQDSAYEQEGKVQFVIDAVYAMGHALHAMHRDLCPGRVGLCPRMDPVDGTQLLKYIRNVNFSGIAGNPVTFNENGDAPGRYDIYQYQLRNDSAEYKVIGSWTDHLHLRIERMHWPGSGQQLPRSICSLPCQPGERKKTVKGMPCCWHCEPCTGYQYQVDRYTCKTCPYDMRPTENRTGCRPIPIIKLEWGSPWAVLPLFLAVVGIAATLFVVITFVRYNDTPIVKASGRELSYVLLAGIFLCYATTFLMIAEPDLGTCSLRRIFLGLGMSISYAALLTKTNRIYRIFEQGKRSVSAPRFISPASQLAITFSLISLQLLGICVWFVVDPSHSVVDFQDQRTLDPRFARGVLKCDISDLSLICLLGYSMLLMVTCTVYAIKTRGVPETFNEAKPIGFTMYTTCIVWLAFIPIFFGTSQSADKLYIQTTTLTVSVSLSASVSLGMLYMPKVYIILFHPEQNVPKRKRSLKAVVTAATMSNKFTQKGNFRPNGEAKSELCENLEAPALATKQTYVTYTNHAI
Chain of Metabotropic glutamate receptor 3 (Homo sapiens) (Q14832 23-879 limits assumed): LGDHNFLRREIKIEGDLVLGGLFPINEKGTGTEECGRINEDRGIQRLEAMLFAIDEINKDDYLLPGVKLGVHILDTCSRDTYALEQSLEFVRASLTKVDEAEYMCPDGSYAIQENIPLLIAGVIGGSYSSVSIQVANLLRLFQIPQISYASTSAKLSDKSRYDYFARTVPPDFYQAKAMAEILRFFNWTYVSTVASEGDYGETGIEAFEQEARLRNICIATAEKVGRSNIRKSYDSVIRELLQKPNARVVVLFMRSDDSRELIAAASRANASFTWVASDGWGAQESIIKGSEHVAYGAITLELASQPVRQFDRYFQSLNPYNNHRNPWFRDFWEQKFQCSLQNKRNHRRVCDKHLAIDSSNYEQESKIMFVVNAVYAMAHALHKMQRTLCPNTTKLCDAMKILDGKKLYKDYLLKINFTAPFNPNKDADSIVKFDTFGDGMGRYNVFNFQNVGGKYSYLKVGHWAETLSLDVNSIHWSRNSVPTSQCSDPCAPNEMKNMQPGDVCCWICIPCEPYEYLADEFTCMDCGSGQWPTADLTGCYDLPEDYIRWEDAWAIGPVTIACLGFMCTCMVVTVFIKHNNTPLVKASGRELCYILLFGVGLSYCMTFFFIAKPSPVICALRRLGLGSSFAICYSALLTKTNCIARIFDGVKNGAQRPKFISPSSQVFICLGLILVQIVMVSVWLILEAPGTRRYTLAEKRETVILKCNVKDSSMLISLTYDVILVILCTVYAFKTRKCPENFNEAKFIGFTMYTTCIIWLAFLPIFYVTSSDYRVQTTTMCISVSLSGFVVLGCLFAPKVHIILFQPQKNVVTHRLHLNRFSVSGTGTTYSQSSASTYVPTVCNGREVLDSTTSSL
T1 sequence (P31423 whole entry): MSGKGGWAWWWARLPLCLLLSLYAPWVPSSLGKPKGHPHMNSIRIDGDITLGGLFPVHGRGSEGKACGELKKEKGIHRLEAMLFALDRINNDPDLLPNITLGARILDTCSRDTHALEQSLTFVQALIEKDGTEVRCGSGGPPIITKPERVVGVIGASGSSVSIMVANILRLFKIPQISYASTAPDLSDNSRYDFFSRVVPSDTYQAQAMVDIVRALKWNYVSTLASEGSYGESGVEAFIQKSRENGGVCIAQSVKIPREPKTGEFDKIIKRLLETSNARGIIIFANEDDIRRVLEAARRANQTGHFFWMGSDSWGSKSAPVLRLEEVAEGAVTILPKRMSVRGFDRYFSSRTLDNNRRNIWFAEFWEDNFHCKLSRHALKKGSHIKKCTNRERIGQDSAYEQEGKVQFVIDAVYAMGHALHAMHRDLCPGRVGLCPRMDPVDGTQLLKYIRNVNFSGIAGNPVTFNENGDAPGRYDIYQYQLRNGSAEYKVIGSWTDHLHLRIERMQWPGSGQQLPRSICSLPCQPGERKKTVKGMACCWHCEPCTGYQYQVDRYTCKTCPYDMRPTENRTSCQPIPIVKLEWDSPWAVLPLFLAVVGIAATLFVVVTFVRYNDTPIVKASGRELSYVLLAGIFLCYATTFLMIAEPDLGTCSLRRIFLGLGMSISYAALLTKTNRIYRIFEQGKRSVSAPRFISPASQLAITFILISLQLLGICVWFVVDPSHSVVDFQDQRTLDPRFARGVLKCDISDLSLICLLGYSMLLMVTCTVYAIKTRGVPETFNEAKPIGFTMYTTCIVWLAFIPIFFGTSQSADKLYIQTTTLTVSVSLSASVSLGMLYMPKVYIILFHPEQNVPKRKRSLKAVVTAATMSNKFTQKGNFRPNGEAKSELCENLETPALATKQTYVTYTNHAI
Chain of Metabotropic glutamate receptor 6 (Homo sapiens) (O15303 whole entry): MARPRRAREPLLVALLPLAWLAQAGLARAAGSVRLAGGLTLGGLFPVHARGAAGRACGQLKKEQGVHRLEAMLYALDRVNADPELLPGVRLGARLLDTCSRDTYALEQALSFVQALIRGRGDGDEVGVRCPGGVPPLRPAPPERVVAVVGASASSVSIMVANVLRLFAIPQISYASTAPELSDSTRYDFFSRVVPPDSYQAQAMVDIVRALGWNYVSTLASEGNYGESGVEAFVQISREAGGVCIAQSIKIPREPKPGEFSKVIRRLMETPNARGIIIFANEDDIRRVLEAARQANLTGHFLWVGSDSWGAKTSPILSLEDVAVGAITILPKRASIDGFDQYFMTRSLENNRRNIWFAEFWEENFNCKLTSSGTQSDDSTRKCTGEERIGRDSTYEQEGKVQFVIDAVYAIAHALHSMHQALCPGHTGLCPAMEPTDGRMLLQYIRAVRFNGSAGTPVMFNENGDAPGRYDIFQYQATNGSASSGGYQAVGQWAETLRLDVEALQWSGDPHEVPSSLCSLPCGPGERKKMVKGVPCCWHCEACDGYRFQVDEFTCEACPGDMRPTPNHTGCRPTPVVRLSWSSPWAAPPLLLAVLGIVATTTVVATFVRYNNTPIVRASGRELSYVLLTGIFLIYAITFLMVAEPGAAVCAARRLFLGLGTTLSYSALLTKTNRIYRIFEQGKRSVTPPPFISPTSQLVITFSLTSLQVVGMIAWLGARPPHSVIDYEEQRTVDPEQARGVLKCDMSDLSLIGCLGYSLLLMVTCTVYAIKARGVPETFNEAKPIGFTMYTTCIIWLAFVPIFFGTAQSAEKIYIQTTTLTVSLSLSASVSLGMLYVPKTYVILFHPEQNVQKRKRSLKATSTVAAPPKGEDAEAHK

`NC1(C(=O)O)CC(=CP(=O)(O)O)C1` (stereo not drawn): the EC50 (commonly the midpoint of the concentration-response curve) in experiment [1] was found to be 4.5 µM. That is a single-digit micromolar value.
In the case of `NC(C(=O)O)c1ccc(CP(=O)(O)O)cc1` (stereo not drawn), the affinity in [2], expressed as Kd, was 3 µM.
For `NC(C(=O)O)c1ccc(P(=O)(O)O)cc1` (stereo not drawn), the EC50 result in experiment [3] and in experiment [4] was “Not Active” each time.
In turn, `NC1(C(=O)O)CC1CP(=O)(O)O` (stereo not drawn) showed a half-maximal effective concentration (EC50) in experiment [5] of 0.5 µM.
Consider `NC(C(=O)O)c1ccc(P(=O)(O)O)cc1` (single isomer, unassigned; (+)), for which the EC50 is 3.2 µM in experiment [6] and 48 µM in experiment [7].
With `NC(C(=O)O)c1ccc(P(=O)(O)O)cc1` (stereo in doubt) [listing 1 of 2 here], the 50% effective concentration (EC50) was 5.2 µM in experiment [6] and 185 µM in [7].
On to `NC(C(=O)O)c1ccc(P(=O)(O)O)cc1` (stereo in doubt) [listing 2 of 2 here], for which the result in [8], in experiment [9], in experiment [10], in experiment [11], in experiment [12] and in experiment [13] was inactive. The outcome in experiment [14], in [15] and in experiment [16] was inactive.
